# Results published in ChEMBL document CHEMBL2157870 (J Med Chem, 2012).
# What was measured:
# Plasmodium berghei [1] = experiment: Antimalarial activity against Plasmodium berghei NK-65 infected in ICR mouse assessed as survival rate at 100 mg/kg, po administered day 3, 4 and 5 post infection; format: functional
# How it was run: (§1)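 Female Swiss outbred ICR mice, 15–20 g, given 1 X 10^6 P. berghei NK-65 infected red cells from donor mice in plasma at day 0 (modified Thompson's test). Patent infection confirmed by tail blood smear on day 3. Oral single daily doses in 0.5% HEC on days 3, 4, 5. Vehicle controls. Survival recorded daily to day 30. Parasitemia from Giemsa thin films on days 3, 6, 13, 20, 27, counting ≥1000 cells.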
# Plasmodium berghei [2] = experiment: Antimalarial activity against Plasmodium berghei NK-65 infected in ICR mouse assessed as survival rate at 50 mg/kg, po administered day 3, 4 and 5 post infection; format: functional; how it was run: as §1
# [3] = molecular target: Voltage-gated inwardly rectifying potassium channel KCNH2 (Homo sapiens, UniProt Q12809); experiment: Inhibition of human ERG by patch clamp assay
# Plasmodium berghei [4] = experiment: Antimalarial activity against Plasmodium berghei NK-65 infected in ICR mouse assessed as parasitemia level at 200 mg/kg, po administered day 3, 4 and 5 post infection measured up to day 30 by Geimsa staining; format: functional; how it was run: as §1
# Plasmodium falciparum [5] = experiment: Antimalarial activity against Plasmodium falciparum 3D7 after 72 hrs by MSF assay; format: functional, organism-based; conditions: 3D7, 72 h
# Plasmodium falciparum [6] = experiment: Antimalarial activity against Plasmodium falciparum K1 after 72 hrs by MSF assay; format: functional, organism-based; conditions: K1, 72 h
# hERG = experiment: Therapeutic index, ratio of IC50 for human ERG to EC50 for Plasmodium falciparum K1; conditions: read-out: Ratio IC50/EC50
# [7] = Permeability of the compound at 10 uM at pH 7.4 by PAMPA; format: ADME; conditions: pH 7.4, 10 µM
# How it was run: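 PAMPA: diluted compound in system solution buffer at pH 7.4 was placed in the donor well over a GIT-lipid-painted membrane, with acceptor solution buffer in the acceptor well. The sandwich was stirred for 30 min with the aqueous boundary layer set to 40 μm. Triplicate.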
# [8] = Solubility of the compound in PBS at 10 mM after 18 hrs by UV spectroscopic analysis; format: physicochemical
# [9] = Intrinsic clearance in […] mouse liver microsomes at 2 mM; format: ADME, Microsome; conditions: read-out: CLH
# Mus musculus [10] = experiment: Cmax in CD1 mouse at 20 mg/kg, po; format: ADME, organism-based; parameters: dose 20 mg/kg, route oral; conditions: in vivo
# How it was run: (§2)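 Female CD-1 mice, 8 weeks old, were given a single oral gavage dose as a suspension in 0.5% methylcellulose in sterile water. Blood was taken from three mice per time point (5 min–24 hr) into K3EDTA and processed to plasma. After acetonitrile protein precipitation, samples were analysed by LC-MS/MS with a warfarin internal standard. Noncompartmental analysis used linear-up/log-down trapezoidal AUC and at least three non-zero concentrations after Tmax.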
# Mus musculus [11] = experiment: Cmax in CD1 mouse at 200 mg/kg, po; format: ADME, organism-based; parameters: dose 200 mg/kg, route oral; conditions: in vivo; how it was run: as §2
# Mus musculus [12] = experiment: Cmax in CD1 mouse at 500 mg/kg, po; format: ADME, organism-based; parameters: dose 500 mg/kg, route oral; conditions: in vivo; how it was run: as §2
# Mus musculus [13] = experiment: Tmax in CD1 mouse at 20 mg/kg, po; format: ADME, organism-based; parameters: dose 20 mg/kg, route oral; conditions: in vivo; how it was run: as §2
# Mus musculus [14] = experiment: Tmax in CD1 mouse at 200 mg/kg, po; format: ADME, organism-based; parameters: dose 200 mg/kg, route oral; conditions: in vivo; how it was run: as §2
# Mus musculus [15] = experiment: Tmax in CD1 mouse at 500 mg/kg, po; format: ADME, organism-based; parameters: dose 500 mg/kg, route oral; conditions: in vivo; how it was run: as §2
# Mus musculus [16] = experiment: AUC (0 to infinity) in CD1 mouse at 20 mg/kg, po; format: ADME, organism-based, Plasma; parameters: time infinity, dose 20 mg/kg, route oral; conditions: in vivo; how it was run: as §2
# Mus musculus [17] = experiment: AUC (0 to infinity) in CD1 mouse at 200 mg/kg, po; format: ADME, organism-based, Plasma; parameters: time infinity, dose 200 mg/kg, route oral; conditions: in vivo; how it was run: as §2
# Mus musculus [18] = experiment: AUC (0 to infinity) in CD1 mouse at 500 mg/kg, po; format: ADME, organism-based, Plasma; parameters: time infinity, dose 500 mg/kg, route oral; conditions: in vivo; how it was run: as §2
# [19] = (§3) Apparent volume of distribution during terminal phase in CD1 mouse at 20 mg/kg, po; format: ADME, organism-based; parameters: dose 20 mg/kg, route oral; conditions: CD1, mouse, in vivo, read-out: Vz/F; how it was run: as §2
# [20] = Apparent volume of distribution during terminal phase in CD1 mouse at 200 mg/kg, po; format: ADME, organism-based; parameters: dose 200 mg/kg, route oral; conditions: in vivo, read-out: Vz/F; how it was run: as §2
# Mus musculus [21] = experiment: (§4) Apparent volume of distribution during terminal phase in CD1 mouse at 500 mg/kg, po; format: ADME, organism-based; parameters: dose 500 mg/kg, route oral; conditions: mouse, in vivo; how it was run: as §2
# Plasmodium berghei [22] = experiment: Antimalarial activity against Plasmodium berghei NK-65 infected in ICR mouse assessed as parasitemia level at 100 mg/kg, po administered day 3, 4 and 5 post infection measured up to day 30 by Geimsa staining; format: functional; how it was run: as §1
# Plasmodium berghei [23] = experiment: Antimalarial activity against Plasmodium berghei NK-65 infected in ICR mouse assessed as survival rate at 200 mg/kg, po administered day 3, 4 and 5 post infection; format: functional; how it was run: as §1
# HEK293 = experiment: Cytotoxicity against human HEK293 cells at 25 uM after 72 hrs by celltiter-glo assay; format: cell-based; conditions: hek293, 72 h
# HepG2 = experiment: Cytotoxicity against human HepG2 cells at 25 uM after 72 hrs by celltiter-glo assay; format: cell-based; conditions: hepg2, 72 h
# Raji = experiment: Cytotoxicity against human Raji cells at 25 uM after 72 hrs by celltiter-glo assay; format: cell-based
# BJ = experiment: Cytotoxicity against human BJ cells at 25 uM after 72 hrs by celltiter-glo assay; format: cell-based
# CYP2D6 [24] = molecular target: T1, CYP2D6 (Homo sapiens, UniProt P10635); experiment: Inhibition of CYP2D6 in human liver microsomes at 1 uM after 20 mins by LC-MS/MS analysis relative to control; values are per cent of control
# CYP2D6 [25] = molecular target: T1, CYP2D6; experiment: Inhibition of CYP2D6 in human liver microsomes at 10 uM after 20 mins by LC-MS/MS analysis relative to control; values are per cent of control
# [26] = molecular target: T2, ATP-sensitive inward rectifier potassium channel 11 (Homo sapiens, UniProt Q14654); experiment: Inhibition of Kir6.2 by patch clamp assay
# T2 sequence (Q14654 whole entry): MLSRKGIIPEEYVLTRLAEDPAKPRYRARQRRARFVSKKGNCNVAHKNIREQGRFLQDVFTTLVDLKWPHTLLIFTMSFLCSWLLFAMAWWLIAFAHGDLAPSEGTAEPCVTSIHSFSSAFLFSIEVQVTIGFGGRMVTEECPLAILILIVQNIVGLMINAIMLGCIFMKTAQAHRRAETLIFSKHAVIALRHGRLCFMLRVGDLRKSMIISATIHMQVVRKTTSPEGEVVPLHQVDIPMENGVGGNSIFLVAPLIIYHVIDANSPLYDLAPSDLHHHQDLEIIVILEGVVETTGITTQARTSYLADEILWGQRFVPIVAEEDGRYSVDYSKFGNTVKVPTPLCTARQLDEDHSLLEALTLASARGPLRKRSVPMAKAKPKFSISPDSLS
# Plasmodium berghei [27] = experiment: Antimalarial activity against Plasmodium berghei NK-65 infected in ICR mouse assessed as parasitemia level at 100 mg/kg, po administered day 3, 4 and 5 post infection measured on day 6 by Geimsa staining; format: functional; how it was run: as §1
# Mus musculus [28] = experiment: as §3; format: ADME, organism-based; parameters: dose 20 mg/kg, route oral; conditions: mouse, in vivo; how it was run: as §2
# [29] = as §4; format: ADME, organism-based; parameters: dose 500 mg/kg, route oral; conditions: CD1, mouse, in vivo, read-out: Vz/F; how it was run: as §2
# Plasmodium berghei [30] = experiment: Antimalarial activity against Plasmodium berghei NK-65 infected in ICR mouse assessed as parasitemia level at 200 mg/kg, po administered day 3, 4 and 5 post infection measured on day 6 by Geimsa staining; format: functional; how it was run: as §1
# Plasmodium berghei [31] = experiment: Antimalarial activity against Plasmodium berghei NK-65 infected in ICR mouse assessed as parasitemia level at 200 mg/kg, po administered day 3, 4 and 5 post infection measured on day 13 by Geimsa staining; format: functional; how it was run: as §1
# Plasmodium berghei [32] = experiment: Antimalarial activity against Plasmodium berghei NK-65 infected in ICR mouse assessed as parasitemia level at 200 mg/kg, po administered day 3, 4 and 5 post infection measured on day 20 by Geimsa staining; format: functional; how it was run: as §1
# [33] = Intrinsic clearance in human liver microsomes at 2 mM; format: ADME, Microsome; conditions: read-out: CLH
# T1 sequence (P10635 whole entry): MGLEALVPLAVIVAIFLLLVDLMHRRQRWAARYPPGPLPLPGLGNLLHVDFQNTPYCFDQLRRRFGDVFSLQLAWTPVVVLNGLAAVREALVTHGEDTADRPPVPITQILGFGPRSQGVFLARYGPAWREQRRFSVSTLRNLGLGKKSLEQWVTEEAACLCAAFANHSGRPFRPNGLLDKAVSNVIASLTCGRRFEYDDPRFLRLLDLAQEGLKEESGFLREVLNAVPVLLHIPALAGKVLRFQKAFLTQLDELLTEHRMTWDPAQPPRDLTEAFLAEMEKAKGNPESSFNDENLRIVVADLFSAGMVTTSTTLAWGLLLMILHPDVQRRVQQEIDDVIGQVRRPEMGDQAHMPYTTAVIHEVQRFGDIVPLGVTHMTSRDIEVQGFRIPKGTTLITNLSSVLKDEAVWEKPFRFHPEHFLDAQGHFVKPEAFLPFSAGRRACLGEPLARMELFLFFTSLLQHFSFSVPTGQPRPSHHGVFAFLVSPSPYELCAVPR
# Chain of Voltage-gated inwardly rectifying potassium channel KCNH2 (Q12809 whole entry): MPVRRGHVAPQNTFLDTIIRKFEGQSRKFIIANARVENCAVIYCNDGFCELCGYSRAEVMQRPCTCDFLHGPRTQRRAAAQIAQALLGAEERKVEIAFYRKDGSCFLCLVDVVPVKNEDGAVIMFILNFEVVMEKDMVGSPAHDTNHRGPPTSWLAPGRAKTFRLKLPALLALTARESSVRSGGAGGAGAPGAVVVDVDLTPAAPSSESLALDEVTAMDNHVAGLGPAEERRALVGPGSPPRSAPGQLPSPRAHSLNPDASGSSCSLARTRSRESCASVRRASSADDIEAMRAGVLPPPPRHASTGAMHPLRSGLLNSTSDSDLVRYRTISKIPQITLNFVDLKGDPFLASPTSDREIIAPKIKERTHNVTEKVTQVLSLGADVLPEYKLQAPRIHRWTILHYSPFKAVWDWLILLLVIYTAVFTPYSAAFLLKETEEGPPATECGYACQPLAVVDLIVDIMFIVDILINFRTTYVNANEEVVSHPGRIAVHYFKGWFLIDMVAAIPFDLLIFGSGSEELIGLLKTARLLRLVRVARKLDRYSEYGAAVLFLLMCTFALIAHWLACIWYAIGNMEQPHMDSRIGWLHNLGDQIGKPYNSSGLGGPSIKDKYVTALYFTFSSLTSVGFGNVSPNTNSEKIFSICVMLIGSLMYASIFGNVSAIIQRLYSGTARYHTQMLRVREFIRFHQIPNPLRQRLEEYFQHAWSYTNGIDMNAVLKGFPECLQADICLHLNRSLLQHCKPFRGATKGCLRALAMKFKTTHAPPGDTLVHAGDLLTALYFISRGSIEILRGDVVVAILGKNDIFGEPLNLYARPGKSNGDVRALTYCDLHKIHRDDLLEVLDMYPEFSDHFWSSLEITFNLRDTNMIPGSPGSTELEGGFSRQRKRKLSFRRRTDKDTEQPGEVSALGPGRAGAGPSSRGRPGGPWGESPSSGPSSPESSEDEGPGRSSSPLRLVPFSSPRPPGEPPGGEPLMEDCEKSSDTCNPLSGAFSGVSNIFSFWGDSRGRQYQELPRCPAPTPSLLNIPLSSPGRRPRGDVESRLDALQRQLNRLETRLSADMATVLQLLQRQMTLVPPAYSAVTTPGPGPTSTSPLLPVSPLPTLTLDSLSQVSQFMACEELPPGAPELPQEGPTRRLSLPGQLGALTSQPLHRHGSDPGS
Structure (SMILES),MST (Plasmodium berghei [1]) [days],EC90 (Plasmodium falciparum [5]) [µM],EC90 (Plasmodium falciparum [6]) [µM],permeability [7] [nm/s],"solubility at 18 h, 10000 µM [8] [µM]",Cmax (Mus musculus [10]) [µM],Cmax (Mus musculus [11]) [µM],Cmax (Mus musculus [12]) [µM],Tmax (Mus musculus [13]) [h],Tmax (Mus musculus [14]) [h],Tmax (Mus musculus [15]) [h],AUC (Mus musculus [16]) [µM·h],AUC (Mus musculus [17]) [µM·h],Vd/F [20] [L/kg],Activity (HEK293),Activity (HepG2),Activity (Raji),Activity (BJ),"% activity remaining at 20 min, 1 µM (CYP2D6 [24]) [%]","% activity remaining at 20 min, 10 µM (CYP2D6 [25]) [%]",further results
CCN(CC)CCCC(C)Nc1ccnc2cc(Cl)ccc12 (stereo not drawn) [CHLOROQUINE],22,–,–,–,–,–,–,–,–,–,–,–,–,–,–,–,–,–,–,–,MST (Plasmodium berghei [2]): 17 days
O=C(CCc1ccccc1)c1ccccc1OCC(O)CN1CCN(C(c2ccccc2)c2ccccc2)CC1 (stereo not drawn),7,0.09,0.1,23,0.1,0.0737,0.667,0.598,1,0.5,1,0.249,3.1,603,Non-toxic,Non-toxic,Non-toxic,Non-toxic,76,59,IC50 [3]: 2.6 µM; Activity (Plasmodium berghei [4]): 55.3%; selectivity ratio (hERG): 26; CLint scaled [9]: 4.2 L/h/kg; AUC (Mus musculus [18]): 3.37 µM·h; Vd/F [19]: 318 L/kg; Vz/F (Mus musculus [21]): 2020 L/kg; Activity (Plasmodium berghei [22]): 53.6%; MST (Plasmodium berghei [23]): 7 days
O=C(CCc1ccccc1)c1cc(F)ccc1OCC(O)CN1CCN(C(c2ccccc2)c2ccccc2)CC1 (stereo not drawn),–,0.66,0.31,8,0.2,0.0987,0.907,–,1,1,–,–,6.17,276,Non-toxic,Non-toxic,Non-toxic,Non-toxic,–,–,IC50 [26]: > 5 µM; CLint scaled [9]: 2.04 L/h/kg
O=C(CCc1ccc(F)cc1)c1ccccc1OCC(O)CN1CCN(C(c2ccccc2)c2ccccc2)CC1 (stereo not drawn),–,0.45,0.21,–,0.6,0.0924,1.14,0.861,0.5,1,0.5,0.298,5.67,288,Non-toxic,Non-toxic,Non-toxic,Non-toxic,83,76,EC50 (Plasmodium falciparum [5]): 0.16 µM; EC50 (Plasmodium falciparum [6]): 0.1 µM; permeability ([7]; BLD = below limit of detection): BLD; AUC (Mus musculus [18]): 4.08 µM·h; Vd/F [19]: 370 L/kg; Vz/F (Mus musculus [21]): 1758 L/kg
O=C(CCc1ccccc1)c1ccccc1OCC(O)CN1CCC(c2ccccc2)CC1 (stereo not drawn),9,0.75,0.24,4900,7.3,0.0696,1.62,1.75,0.3,0.5,0.5,0.224,6.8,278,Non-toxic,Non-toxic,Non-toxic,Non-toxic,78,31,Activity (Plasmodium berghei [27]): 33.3%; IC50 [26]: > 5 µM; AUC (Mus musculus [18]): 15.3 µM·h; Vz/F (Mus musculus [28]): 1093.3 L/kg; Vd/F [29]: 623 L/kg; Activity (Plasmodium berghei [30]): 44.5%; Activity (Plasmodium berghei [31]): 28.4%; Activity (Plasmodium berghei [32]): 50.4%
O=C(CCc1ccccc1)c1cc(F)ccc1OCC(O)CN1CCC(c2ccccc2)CC1 (stereo not drawn),–,2.2,0.42,–,0.2,0.434,0.481,–,1,1,–,1.6,3.75,982,Non-toxic,Non-toxic,Non-toxic,Non-toxic,73,34,EC50 (Plasmodium falciparum [5]): 1.33 µM; EC50 (Plasmodium falciparum [6]): 0.26 µM; permeability ([7]; BLD = below limit of detection): BLD; Vd/F [19]: 224 L/kg
Cc1ccc(N2CCN(CC(O)COc3ccccc3C(=O)CCc3ccccc3)CC2)cc1 (stereo not drawn),–,1.3,0.64,–,2.2,0.302,0.867,–,8,0.5,–,–,6.49,272,Non-toxic,Non-toxic,Non-toxic,Non-toxic,92,71,IC50 [3]: 4.31 µM; IC50 [26]: > 5 µM; permeability ([7]; BLD = below limit of detection): BLD; CLint scaled [33]: 2.28 L/h/kg
